# Reference: publication PMC9035732 (Photoacoustics, 2022)
# Key:
# [1] = test system: orthotopic human HCC xenograft tumors (SK-Hep1); experiment: In vivo photoacoustic imaging of orthotopic human HCC xenograft tumors; set-up: species or system mouse; details: intravenous, peptide 300 μM in 200 μL PBS; ICG 2.46 mg/kg; λex = 774 nm
# Method in brief: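 Mice were female athymic nude mice bearing orthotopic SK-Hep1 tumors, which were first established subcutaneously in the flank. IRDye800-labeled target or control peptide was given i.v. in 200 µL PBS. Blocking groups got unlabeled peptide injected beforehand, and ICG 2.46 mg/kg i.v. served as comparator. 3D photoacoustic images (excitation 774 nm) were taken before and at 0.5, 1, 1.5, 1.75, 2, 4 and 24 h. Intensity came from 2D maximum-intensity projections, with pre-injection images as background, and was expressed as tumor/background ratio.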
# [2] = test system: orthotopic human HCC xenograft tumors (SK-Hep1); type: in vivo, mouse; details: 1.75 h post-injection, mean±SD, n = 8 mice per group; λex = 785 nm
# Method in brief: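 Tumors were orthotopic SK-Hep1 xenografts in female athymic nude mice; the cells were first grown subcutaneously in the hind flank. Mice received IRDye800-labeled target or control peptide i.v. Other groups were pre-blocked with unlabeled peptide or given ICG. Paired white-light and fluorescence laparoscopic images were taken at 1.75 h post-injection. Ultrasound and MR confirmed tumor location.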
compound,measurement,setting,value
"CC1(C)C(/C=C/C=C/C=C/C=C2\N(CCCCS(=O)(=O)O)c3ccc4ccccc4c3C2(C)C)=[N+](CCCCS(=O)(=O)[O-])c2ccc3ccccc3c21 [ICG, Indocyanine green]",time of peak photoacoustic intensity in tumor post-injection,[1],not observed within 24 h
same,"mean T/B ratio, laparoscopic fluorescence imaging",[2],0.87 ± 0.2
